# Tests used:
# Format in all cases: functional
# [1] = test system: Staphylococcus haemolyticus; test: Antimicrobial activity against methicillin-resistant coagulase-negative Staphylococcus haemolyticus after 24 hrs by broth microdilution method
# Procedure, shortened: (§1)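 Clinical isolates came from blood, body fluids, genital secretions, pus or sputum, identified conventionally or by Vitek. MICs were run by CLSI M7-A6 broth microdilution in Mueller-Hinton broth with 5 × 10^5 CFU/ml inoculum. Agents were twofold serially diluted, starting from 10% DMSO. Drug-free and uninoculated controls were included. Plates were incubated aerobically at 37°C for 24 h; MIC is the lowest concentration giving no visible growth.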
# Staphylococcus simulans [2] = test: Antimicrobial activity against methicillin-susceptible coagulase-negative Staphylococcus simulans assessed as resistant isolates after 24 hrs by broth microdilution method
# Mammaliicoccus sciuri [3] = test: Antimicrobial activity against methicillin-resistant coagulase-negative Staphylococcus sciuri assessed as resistant isolates after 24 hrs by broth microdilution method
# [4] = test system: Staphylococcus epidermidis; test: Antimicrobial activity against methicillin-resistant coagulase-negative Staphylococcus epidermidis assessed as resistant isolates after 24 hrs by broth microdilution method
# Mammaliicoccus sciuri [5] = test: Antimicrobial activity against methicillin-susceptible coagulase-negative Staphylococcus sciuri after 24 hrs by broth microdilution method; procedure, shortened: as §1
# Staphylococcus simulans [6] = test: Antimicrobial activity against methicillin-susceptible coagulase-negative Staphylococcus simulans after 24 hrs by broth microdilution method; procedure, shortened: as §1
# Staphylococcus aureus [7] = test: Antimicrobial activity against methicillin-susceptible Staphylococcus aureus assessed as resistant isolates after 24 hrs by broth microdilution method
# [8] = test system: Staphylococcus epidermidis; test: Antimicrobial activity against methicillin-susceptible coagulase-negative Staphylococcus epidermidis assessed as susceptible isolates after 24 hrs by broth microdilution method
# [9] = test system: Staphylococcus epidermidis; test: Antimicrobial activity against methicillin-susceptible coagulase-negative Staphylococcus epidermidis assessed as resistant isolates after 24 hrs by broth microdilution method
# Staphylococcus hominis [10] = test: Antimicrobial activity against methicillin-susceptible coagulase-negative Staphylococcus hominis assessed as resistant isolates after 24 hrs by broth microdilution method
# Mammaliicoccus sciuri [11] = test: Antimicrobial activity against methicillin-resistant coagulase-negative Staphylococcus sciuri after 24 hrs by broth microdilution method; procedure, shortened: as §1
# [12] = test system: Staphylococcus haemolyticus; test: Antimicrobial activity against methicillin-susceptible coagulase-negative Staphylococcus haemolyticus after 24 hrs by broth microdilution method; procedure, shortened: as §1
# Mammaliicoccus sciuri [13] = test: Antimicrobial activity against methicillin-susceptible coagulase-negative Staphylococcus sciuri assessed as resistant isolates after 24 hrs by broth microdilution method
# Staphylococcus aureus [14] = test: Antimicrobial activity against methicillin-resistant Staphylococcus aureus after 24 hrs by broth microdilution method; procedure, shortened: as §1
# Staphylococcus hominis [15] = test: Bactericidal activity against methicillin-susceptible coagulase-negative Staphylococcus hominis after 24 hrs by plate counting method
# Procedure, shortened: (§2)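 Clinical staphylococcal isolates from patient body fluids, blood, genital secretions, pus or sputum; species by conventional methods or Vitek. Twofold dilutions in Mueller-Hinton broth, inoculum 5 × 10^5 CFU/ml, 37°C aerobic 24 h (CLSI M7-A6 microdilution). About 100 μl from each well without visible growth spread on MHA; 37°C 24 h. MBC = lowest concentration giving no growth on agar.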
# [16] = test system: Staphylococcus epidermidis; test: Bactericidal activity against methicillin-resistant coagulase-negative Staphylococcus epidermidis after 24 hrs by plate counting method
# Staphylococcus hominis [17] = test: Bactericidal activity against methicillin-resistant coagulase-negative Staphylococcus hominis after 24 hrs by plate counting method
# Mammaliicoccus sciuri [18] = test: Bactericidal activity against methicillin-susceptible coagulase-negative Staphylococcus sciuri after 24 hrs by plate counting method; procedure, shortened: as §2
# [19] = test system: Staphylococcus epidermidis; test: Antimicrobial activity against methicillin-susceptible coagulase-negative Staphylococcus epidermidis after 24 hrs by broth microdilution method; procedure, shortened: as §1
# Staphylococcus hominis [20] = test: Antimicrobial activity against methicillin-susceptible coagulase-negative Staphylococcus hominis assessed as susceptible isolates after 24 hrs by broth microdilution method
# [21] = test system: Staphylococcus epidermidis; test: Antimicrobial activity against methicillin-resistant coagulase-negative Staphylococcus epidermidis after 24 hrs by broth microdilution method; procedure, shortened: as §1
# [22] = test system: Staphylococcus haemolyticus; test: Antimicrobial activity against methicillin-susceptible coagulase-negative Staphylococcus haemolyticus assessed as susceptible isolates after 24 hrs by broth microdilution method
# Staphylococcus aureus [23] = test: Bactericidal activity against methicillin-resistant Staphylococcus aureus after 24 hrs by plate counting method
# Staphylococcus hominis [24] = test: Antimicrobial activity against methicillin-resistant coagulase-negative Staphylococcus hominis assessed as resistant isolates after 24 hrs by broth microdilution method
# Mammaliicoccus sciuri [25] = test: Antimicrobial activity against methicillin-susceptible coagulase-negative Staphylococcus sciuri assessed as susceptible isolates after 24 hrs by broth microdilution method
# Procedure, shortened: (§3)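 Clinical isolates from blood, body fluids, pus, sputum or genital secretions, identified conventionally or by Vitek, were tested alongside ATCC 29213 and ATCC 12228 controls. CLSI M7-A6 broth microdilution in Mueller-Hinton broth used twofold dilutions from a 10% DMSO solution and 5 × 10^5 CFU/ml inoculum. Drug-free and uninoculated wells served as controls; incubation was aerobic at 37°C for 24 h. MIC was the lowest concentration with no visible growth.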
# Staphylococcus aureus [26] = test: Antimicrobial activity against methicillin-susceptible Staphylococcus aureus after 24 hrs by broth microdilution method; procedure, shortened: as §1
# Staphylococcus simulans [27] = test: Antimicrobial activity against methicillin-resistant coagulase-negative Staphylococcus simulans assessed as resistant isolates after 24 hrs by broth microdilution method
# Staphylococcus hominis [28] = test: Antimicrobial activity against methicillin-susceptible coagulase-negative Staphylococcus hominis after 24 hrs by broth microdilution method; procedure, shortened: as §1
# Staphylococcus aureus [29] = test: Bactericidal activity against methicillin-susceptible Staphylococcus aureus after 24 hrs by plate counting method; procedure, shortened: as §2
# Staphylococcus aureus [30] = test: Antimicrobial activity against methicillin-susceptible Staphylococcus aureus assessed as susceptible isolates after 24 hrs by broth microdilution method
# [31] = test system: Staphylococcus haemolyticus; test: Bactericidal activity against methicillin-susceptible coagulase-negative Staphylococcus haemolyticus after 24 hrs by plate counting method; procedure, shortened: as §2
# [32] = test system: Staphylococcus haemolyticus; test: Antimicrobial activity against methicillin-resistant coagulase-negative Staphylococcus haemolyticus assessed as resistant isolates after 24 hrs by broth microdilution method
# Staphylococcus simulans [33] = test: Bactericidal activity against methicillin-susceptible coagulase-negative Staphylococcus simulans after 24 hrs by plate counting method; procedure, shortened: as §2
# Staphylococcus simulans [34] = test: Antimicrobial activity against methicillin-resistant coagulase-negative Staphylococcus simulans after 24 hrs by broth microdilution method; procedure, shortened: as §1
# [35] = test system: Staphylococcus haemolyticus; test: Bactericidal activity against methicillin-resistant coagulase-negative Staphylococcus haemolyticus after 24 hrs by plate counting method
# [36] = test system: Staphylococcus haemolyticus; test: Antimicrobial activity against methicillin-susceptible coagulase-negative Staphylococcus haemolyticus assessed as resistant isolates after 24 hrs by broth microdilution method
# Staphylococcus aureus [37] = test: Antimicrobial activity against methicillin-resistant Staphylococcus aureus assessed as resistant isolates after 24 hrs by broth microdilution method
# Staphylococcus simulans [38] = test: Bactericidal activity against methicillin-resistant coagulase-negative Staphylococcus simulans after 24 hrs by plate counting method; procedure, shortened: as §2
# Mammaliicoccus sciuri [39] = test: Bactericidal activity against methicillin-resistant coagulase-negative Staphylococcus sciuri after 24 hrs by plate counting method; procedure, shortened: as §2
# Staphylococcus simulans [40] = test: Antimicrobial activity against methicillin-susceptible coagulase-negative Staphylococcus simulans assessed as susceptible isolates after 24 hrs by broth microdilution method; procedure, shortened: as §3
# [41] = test system: Staphylococcus epidermidis; test: Bactericidal activity against methicillin-susceptible coagulase-negative Staphylococcus epidermidis after 24 hrs by plate counting method; procedure, shortened: as §2
# Staphylococcus hominis [42] = test: Antimicrobial activity against methicillin-resistant coagulase-negative Staphylococcus hominis after 24 hrs by broth microdilution method; procedure, shortened: as §1
# [43] = Staphylococcus epidermidis, 24 h
# [44] = Staphylococcus haemolyticus, 24 h
structure (smiles),measurement,setting,value
CC1(C)S[C@@H]2[C@H](NC(=O)[C@H](N)c3ccccc3)C(=O)N2[C@H]1C(=O)O [AMPICILLIN],MIC50,[1],16 µg/mL
same,MIC90,[1],64 µg/mL
same,Activity,Staphylococcus simulans [2],100%
same,Activity,Mammaliicoccus sciuri [3],100%
same,Activity,[4],100%
same,MIC50,Mammaliicoccus sciuri [5],2 µg/mL
same,MIC90,Mammaliicoccus sciuri [5],16 µg/mL
same,MIC50,Staphylococcus simulans [6],2 µg/mL
same,MIC90,Staphylococcus simulans [6],16 µg/mL
same,Activity,Staphylococcus aureus [7],100%
same,Activity,[8],0%
same,Activity,[9],100%
same,Activity,Staphylococcus hominis [10],100%
same,MIC50,Mammaliicoccus sciuri [11],16 µg/mL
same,MIC90,Mammaliicoccus sciuri [11],64 µg/mL
same,MIC50,[12],2 µg/mL
same,MIC90,[12],16 µg/mL
same,Activity,Mammaliicoccus sciuri [13],100%
same,MIC50,Staphylococcus aureus [14],16 µg/mL
same,MIC90,Staphylococcus aureus [14],64 µg/mL
same,MBC50,Staphylococcus hominis [15],4 µg/mL
same,MBC90,Staphylococcus hominis [15],128 µg/mL
same,MBC,"Staphylococcus hominis [15]; Staphylococcus hominis, 24 h",1 µg/mL
same,MBC50,[16],32 µg/mL
same,MBC90,[16],256 µg/mL
same,MBC,[16]; [43],> 2 µg/mL
same,MBC50,Staphylococcus hominis [17],32 µg/mL
same,MBC90,Staphylococcus hominis [17],256 µg/mL
same,MBC,"Staphylococcus hominis [17]; Staphylococcus hominis, 24 h",> 2 µg/mL
same,MBC50,Mammaliicoccus sciuri [18],4 µg/mL
same,MBC90,Mammaliicoccus sciuri [18],128 µg/mL
same,MBC,"Mammaliicoccus sciuri [18]; Mammaliicoccus sciuri, 24 h",1 µg/mL
same,MIC50,[19],2 µg/mL
same,MIC90,[19],16 µg/mL
same,Activity,Staphylococcus hominis [20],0%
same,MIC50,[21],16 µg/mL
same,MIC90,[21],64 µg/mL
same,Activity,[22],0%
same,MBC90,Staphylococcus aureus [23],256 µg/mL
same,MBC,"Staphylococcus aureus [23]; Staphylococcus aureus, 24 h",32 µg/mL
same,Activity,Staphylococcus hominis [24],100%
same,Activity,Mammaliicoccus sciuri [25],0%
same,MIC50,Staphylococcus aureus [26],32 µg/mL
same,MIC90,Staphylococcus aureus [26],32 µg/mL
same,Activity,Staphylococcus simulans [27],100%
same,MIC50,Staphylococcus hominis [28],2 µg/mL
same,MIC90,Staphylococcus hominis [28],16 µg/mL
same,MBC50,Staphylococcus aureus [29],64 µg/mL
same,MBC90,Staphylococcus aureus [29],128 µg/mL
same,MBC,"Staphylococcus aureus [29]; Staphylococcus aureus, 24 h",1 µg/mL
same,Activity,Staphylococcus aureus [30],0%
same,MBC50,[31],4 µg/mL
same,MBC90,[31],128 µg/mL
same,MBC,[31]; [44],1 µg/mL
same,Activity,[32],100%
same,MBC50,Staphylococcus simulans [33],4 µg/mL
same,MBC90,Staphylococcus simulans [33],128 µg/mL
same,MIC50,Staphylococcus simulans [34],16 µg/mL
same,MIC90,Staphylococcus simulans [34],64 µg/mL
same,MBC50,[35],32 µg/mL
same,MBC90,[35],256 µg/mL
same,MBC,[35]; [44],> 2 µg/mL
same,Activity,[36],100%
same,Activity,Staphylococcus aureus [37],100%
same,MBC50,Staphylococcus simulans [38],32 µg/mL
same,MBC90,Staphylococcus simulans [38],256 µg/mL
same,MBC,"Staphylococcus simulans [38]; Staphylococcus simulans, 24 h",> 2 µg/mL
same,MBC50,Mammaliicoccus sciuri [39],32 µg/mL
same,MBC90,Mammaliicoccus sciuri [39],256 µg/mL
same,MBC,"Mammaliicoccus sciuri [39]; Mammaliicoccus sciuri, 24 h",> 2 µg/mL
same,Activity,Staphylococcus simulans [40],0%
same,MBC50,[41],4 µg/mL
same,MBC90,[41],128 µg/mL
same,MBC,[41]; [43],1 µg/mL
same,MIC50,Staphylococcus hominis [42],16 µg/mL
same,MIC90,Staphylococcus hominis [42],64 µg/mL

# From ChEMBL document CHEMBL1649231, “In vitro activities of panduratin A against clinical Staphylococcus strains” (2009)
